A short description of series [1]: Stability in rat intestinal perfusate. Type of series: ADME. Summed up:
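Stability measured by incubation in rat intestinal perfusate in vitro. Values are the mean of at least three determinations ± SEM from two perfusate preparations. Perfusate leucine aminopeptidase activity was 0.05–0.32 nkat/mL. Degradation was also checked with a potato tuber carboxypeptidase inhibitor added.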

Series [2] is filed under the species Oryctolagus cuniculus. The series can be described thus: Ability to antagonize endothelin -1 (ET-1) stimulated vasoconstriction in vitro in rabbit femoral artery. The note with it: read-out: pA2 (converted). Type of series: functional.
Series [3] is filed under the species Oryctolagus cuniculus. The series can be described thus: Ability to antagonize […] SRTX-6c stimulated vasoconstriction in vitro in rabbit pulmonary artery. Type of series: functional. The settings on record: read-out: pA2 (converted).
The test system of another series is Caco-2. The series can be described thus: Permeability in Caco-2 Cell monolayers for the compound. The series is classed as functional, cell-based. The note with it: Homo sapiens. Summed up: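 Transport measured across Caco-2 monolayers (human colon adenocarcinoma line that differentiates to an enterocyte-like phenotype). Each value is the mean of three to five cell monolayers, with standard errors.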
(Caco-2 cells form a polarised layer with tight junctions and transporters.)

Series [4] has as its target T1, Endothelin receptor type B (Rattus norvegicus, UniProt P21451).
T1 sequence (P21451 whole entry): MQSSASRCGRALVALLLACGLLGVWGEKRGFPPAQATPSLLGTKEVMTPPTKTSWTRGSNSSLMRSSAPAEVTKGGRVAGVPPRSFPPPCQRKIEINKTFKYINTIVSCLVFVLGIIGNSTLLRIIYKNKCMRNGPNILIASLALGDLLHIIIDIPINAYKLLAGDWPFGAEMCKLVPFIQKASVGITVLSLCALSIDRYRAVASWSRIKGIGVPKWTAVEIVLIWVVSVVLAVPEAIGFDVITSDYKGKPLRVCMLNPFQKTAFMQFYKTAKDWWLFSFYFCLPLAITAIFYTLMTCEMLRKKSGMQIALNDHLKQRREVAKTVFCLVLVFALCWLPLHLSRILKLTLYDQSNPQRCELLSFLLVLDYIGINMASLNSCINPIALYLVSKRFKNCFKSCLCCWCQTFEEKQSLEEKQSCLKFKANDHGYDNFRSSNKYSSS
The series can be described thus: Inhibition of binding to Endothelin B receptor of rat cerebellar membranes. Type of series: cell membranes, Membrane. In short, it runs like this: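 Competition binding assays: ETA on rabbit renal vascular smooth muscle cells, ETB on rat cerebellar membranes. Each IC50 comes from a single competition experiment with points measured in duplicate. Where more than one IC50 was determined, values are given as mean ± SEM.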

pIC50: −log10 of the molar value. Numbered stars: 1 amine (or outer) side, 2 acyl side, 3 side chain; on linkers, the order of the positions; unused ones are H or OH. Square brackets hold non-standard residues; d marks the D form. Peptide text beside a SMILES is read from it. dGly(5-dibenzosuberyl) = N[C@@H](C(=O)O)C1c2ccccc2CCc2ccccc21; X2 = O=C([C@@H](N[*:1])C1c2ccccc2CCc2ccccc21)[*:2]; NMeDip = CN[C@H](C(=O)O)C(c1ccccc1)c1ccccc1; NMeW = CN[C@@H](Cc1c[nH]c2ccccc12)C(=O)O; Dip = N[C@H](C(=O)O)C(c1ccccc1)c1ccccc1; NMeI = CC[C@H](C)[C@H](NC)C(=O)O; NMeD = CN[C@@H](CC(=O)O)C(=O)O

Usually half-life stands for how long it takes for the measured level to halve. In series [1], `CC[C@H](C)[C@H](NC(=O)[C@H](CC(=O)O)NC(=O)[C@H](CC(C)C)NC(=O)[C@@H](NC(C)=O)C(c1ccccc1)c1ccccc1)C(=O)N[C@H](C(=O)N[C@@H](Cc1c[nH]c2ccccc12)C(=O)O)[C@@H](C)CC` (Ac-[Dip]LDIIW-OH) returned a half-life of 0.302 h. In addition, the figures for the Kb in the series listed under Oryctolagus cuniculus [2] and in the series listed under Oryctolagus cuniculus [3] were 251 nM and 501 nM, respectively. In addition, the Permeability (10e4*cm min-1) with Caco-2 was 2.
The pIC50 is the negative decadic logarithm of the IC50, by convention in mol/L. Low readings indicate a high IC50, high ones a low IC50. In the case of `CC[C@H](C)[C@H](NC(=O)[C@@H](NC(=O)[C@H](CC(=O)O)NC(=O)[C@H](CC(C)C)NC(=O)[C@H](NC(C)=O)C(c1ccccc1)c1ccccc1)[C@@H](C)CC)C(=O)CNC(=O)[C@@H](N)Cc1c[nH]c2ccccc12`, in series [4], the pIC50 was less than 6.60.
In turn, `CC[C@H](C)[C@H](NC(=O)[C@H](CC(=O)O)NC(=O)[C@H](CC(C)C)NC(=O)[C@H](NC(C)=O)C1c2ccccc2CCc2ccccc21)C(=O)N[C@H](C(=O)N[C@@H](Cc1c[nH]c2ccccc12)C(=O)O)[C@@H](C)CC` (Ac-[dGly(5-dibenzosuberyl)]LDIIW-OH) had a half-life in series [1] of 0.177 h. In addition, the Kb in the series listed under Oryctolagus cuniculus [2] was 158 nM; in the series listed under Oryctolagus cuniculus [3], 100 nM.
In series [4], `CC[C@H](C)[C@H](NC(=O)[C@H](CC(=O)O)NC(=O)[C@H](CC(C)C)NC(=O)[C@H](C(c1ccccc1)c1ccccc1)N(C)C(C)=O)C(=O)N[C@H](C(=O)N[C@@H](Cc1c[nH]c2ccccc12)C(=O)O)[C@@H](C)CC` (Ac-[NMeDip]LDIIW-OH) gave a pIC50 of 5.10.
For the molecule `CC[C@H](C)[C@H](NC(=O)[C@H](CC(=O)O)NC(=O)[C@H](CC(C)C)NC(=O)[C@@H](NC(C)=O)C1c2ccccc2CCc2ccccc21)C(=O)N[C@H](C(=O)N[C@@H](Cc1c[nH]c2ccccc12)C(=O)O)[C@@H](C)CC` (Ac-[X2]LDIIW-OH), in the series with Caco-2, the Permeability (10e4*cm min-1) was 4.7.
Regarding `CC[C@H](C)[C@H](NC(=O)[C@H](CC(=O)O)NC(=O)[C@H](CC(C)C)NC(=O)[C@H](NC(C)=O)C1c2ccccc2CCc2ccccc21)C(=O)N(C)[C@H](C(=O)N[C@@H](Cc1c[nH]c2ccccc12)C(=O)O)[C@@H](C)CC`, the half-life in series [1] came out at 8.97 h. Also, the Kb in the series filed under Oryctolagus cuniculus [2] is 50.1 nM.
`CC[C@@H](C)[C@H](C(=O)N[C@@H](Cc1c[nH]c2ccccc12)C(=O)O)N(C)C(=O)[C@@H](NC(=O)[C@@H](CC(=O)O)NC(=O)[C@H](CC(C)C)NC(=O)[C@H](NC(C)=O)C1c2ccccc2CCc2ccccc21)[C@@H](C)CC` gave a Permeability (10e4*cm min-1) in the series with Caco-2 of 6.3.
As to `CC[C@H](C)[C@H](NC(=O)[C@@H](NC(=O)[C@H](CC(=O)O)N(C)C(=O)[C@H](CC(C)C)NC(=O)[C@@H](NC(C)=O)C(c1ccccc1)c1ccccc1)[C@@H](C)CC)C(=O)N[C@@H](Cc1c[nH]c2ccccc12)C(=O)O` (Ac-[Dip]L[NMeD]IIW-OH), the pIC50 in series [4] is 5.82.
The same measure, in the same setting: the same measure for `CC[C@H](C)[C@H](NC(=O)[C@H](CC(=O)O)NC(=O)[C@H](CC(C)C)NC(=O)[C@@H](NC(C)=O)C(c1ccccc1)c1ccccc1)C(=O)N[C@H](C(=O)N(C)[C@@H](Cc1c[nH]c2ccccc12)C(=O)O)[C@@H](C)CC` (Ac-[Dip]LDII[NMeW]-OH): 4.96.
`CC[C@H](C)[C@H](NC(=O)[C@H](CC(=O)O)NC(=O)[C@H](CC(C)C)NC(=O)[C@@H](NC(C)=O)C(c1ccccc1)c1ccccc1)C(=O)N(C)[C@H](C(=O)N[C@@H](Cc1c[nH]c2ccccc12)C(=O)O)[C@@H](C)CC` (Ac-[Dip]LDI[NMeI]W-OH) returned a half-life in series [1] of 14.6 h. The molecule further had a negative-log IC50 (pIC50) in series [4] of 7.10. This molecule registered a Permeability (10e4*cm min-1) in the series with Caco-2 of 2.
As for `CC[C@H](C)[C@H](NC(=O)[C@H]([C@@H](C)CC)N(C)C(=O)[C@H](CC(=O)O)NC(=O)[C@H](CC(C)C)NC(=O)[C@@H](NC(C)=O)C(c1ccccc1)c1ccccc1)C(=O)N[C@@H](Cc1c[nH]c2ccccc12)C(=O)O` (Ac-[Dip]LD[NMeI]IW-OH), the pIC50 in series [4] was less than 6.00.
On the same count and under the same terms, in the case of `CC[C@H](C)[C@H](NC(=O)[C@H](CC(=O)O)NC(=O)[C@H](CC(C)C)N(C)C(=O)[C@H](NC(C)=O)C(c1ccccc1)c1ccccc1)C(=O)N[C@H](C(=O)N[C@@H](Cc1c[nH]c2ccccc12)C(=O)O)[C@@H](C)CC` it was 6.22.
